For series [1], the system named is PC-12. The series is described as follows: Neuritogenic activity in rat PC12 cells assessed as round shaped cells with no neurite outgrowth at 100 uM after 48 hrs. Type of series: functional. In outline:
(§1)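 PC-12 cells on collagen (1 × 10^5 cells/mL, 4 h pre-culture) treated in duplicate for 48 h, compound delivered in MeOH (0.3% final); NGF 10 ng/mL and 0.3% MeOH controls. By phase contrast, over 300 cells or aggregates per well in six random fields classed as round with no neurite, neurite ≤ cell body, or neurite ≥ twice cell diameter; given as % of cells.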

Series [2] relates to PC-12. Briefly: Neuritogenic activity in rat PC12 cells assessed as neurite length twice the cell diameter or longer at 100 uM after 48 hrs. Type of series: functional. In outline: as §1
Series [3] concerns PC-12. The series is described as follows: Induction of neurite outgrowth in rat PC12 cells at 3.3 uM after 48 hrs. Type of series: functional, cell-based. The method in brief:
(§2)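 PC-12 cells plated on collagen at 1 × 10^5 cells/mL and cultured 4 h. Compound added from MeOH at 3.3, 10, 33 or 100 µM (0.3% MeOH final), in duplicate, then incubated 48 h. Positive control NGF 10 ng/mL; negative control 0.3% MeOH. Over 300 cells or aggregates per well in six random fields scored by phase-contrast microscopy for neurite outgrowth.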

Series [4] relates to PC-12. The series is described as follows: Induction of neurite outgrowth in rat PC12 cells at 100 uM after 48 hrs. Type of series: functional. In outline: as §2
Series [5] deals with PC-12. Briefly: Neuritogenic activity in rat PC12 cells assessed as neurite length equal or less than cell body at 33 uM after 48 hrs. The class given is functional. The method in brief:
as §1

Series [6] relates to PC-12. Briefly: Induction of neurite outgrowth in rat PC12 cells at 33 uM after 48 hrs. Type of series: functional. In outline: as §2
Series [7] is described as follows: Cytotoxicity against human IMR32 cells assessed as cell viability at 10 uM by MTT assay relative to control. Type of series: cell-based. The conditions noted are these: imr-32, 10 µM. In outline: (§3)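 IMR-32 cells grown in MEM/F12 with 10% fetal bovine serum; viability read by MTT assay in 96-well format. Test concentrations were 1, 10 and 100 µM, each tested six times.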
(In general: Tetrazolium dyes change colour on reduction, which living cells bring about.)

For series [8], the system named is PC-12. The series is described as follows: Neuritogenic activity in rat PC12 cells assessed as neurite length equal or less than cell body at 100 uM after 48 hrs. Type of series: functional. The method in brief:
as §1

Series [9] in a line: Cytotoxicity against human IMR32 cells assessed as cell viability at 100 uM by MTT assay relative to control. The class given is cell-based, IMR-32. The settings on record: read-out: Activity. The method in brief: as §3
The nature of series [10]: Cytotoxicity against human IMR32 cells assessed as cell viability at 1 uM by MTT assay relative to control. The settings on record: imr-32, 1 µM. Type of series: cell-based. In outline: as §3
Series [11] relates to PC-12. Briefly: Neuritogenic activity in rat PC12 cells assessed as round shaped cells with no neurite outgrowth at 33 uM after 48 hrs. Type of series: functional. In outline:
as §1

Series [12] has as its system PC-12. The series is described as follows: Induction of neurite outgrowth in rat PC12 cells at 10 uM after 48 hrs. The class given is functional, cell-based. The method in brief: as §2

Each structure is given as a SMILES string. The source made the active and inactive calls. No cut-off for these calls is given here.

As to `CC[C@@H](C)C[C@@H](C)/C=C(C)/C=C/C=C/C(=O)c1c(O)c([C@]2(O)CC[C@@H](O)CC2)c[nH]c1=O` [N-DEOXYMILITARINONE A], the Activity in [1] is 49%; in series [2], 21%; in [4] it was 51%; in [5] it was 12%; in series [6] it was 12%; in [7], “Not Active”. Moreover, the values for the Activity in series [8], in series [10] and in series [11] were 30%, “Not Active” and 88%, respectively. Besides, the result in series [3] and in series [12] was inactive. In addition, the viability at 100 µM in series [9] was 22%.

The record behind these values is ChEMBL document CHEMBL1157300, “(+)-N-Deoxymilitarinone A, a neuritogenic pyridone alkaloid from the insect pathogenic fungus Paecilomyces farinosus” (J Nat Prod, 2006).
